The source of these data is ChEMBL document CHEMBL5620421, “2,6-Disubstituted 7-(naphthalen-2-ylmethyl)-7H-purines as a new class of potent antitubercular agents inhibiting DprE1” (Eur J Med Chem, 2023).

Each structure is given as a SMILES string. Values after ≈ are worked out from the molar mass of the structure shown. Active and inactive are the calls of the source. The rule behind the calls is not given here.

Data set [1] deals with Mycobacterium tuberculosis. The data set is described as follows: Antitubercular activity against Mycobacterium tuberculosis CNCTC My 331/88 (H37Rv) assessed as inhibition of bacterial growth measured after 21 days of incubation by Sulas semisynthetic medium based assay. Particulars: 504 h, time 21 day. Format: functional. An outline of the steps: (§1)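 Micromethod MIC in Sula's semisynthetic medium. MIC is the lowest concentration inhibiting >99% of the mycobacterial population. Isoniazid was the standard drug.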

Data set [2] in a line: Aqueous solubility of compound incubated for 20 mins by UV-Visible spectrophotometric analysis. Format: physicochemical. The following applies: buffer. An outline of the steps:
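Solubility in ultrapure water containing 5% DMSO. Absorbance taken at each compound's λmax and compared with a six-point calibration made by serial dilution of a 50 μM standard, fitted by linear regression. Over-saturated solutions were sonicated at 37 °C for 10 min and centrifuged at 8000 RPM for 10 min. Supernatant absorbance was read, after dilution with 5% DMSO/water if above the calibration range.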

Data set [3] has as its system Mycobacterium avium. Nature of the data set: Antitubercular activity against Mycobacterium avium CNCTC My 330/88 assessed as inhibition of bacterial growth measured after 14 days of incubation by Sulas semisynthetic medium based assay. The following applies: CNCTC My 330/88, 336 h, time 14 day. Format: functional. The essentials:
(§2)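 M. avium was tested by the micromethod in Sula's semisynthetic medium. Compounds in DMSO at 1000 to 0.5 μmol/L. Incubation at 37 °C, read at 14 and 21 days. MIC is the lowest concentration giving >99% growth inhibition.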

A further data set deals with Klebsiella pneumoniae. The data set is described as follows: Antibacterial activity against ESBL negative Klebsiella pneumoniae C1950 assessed as inhibition of bacterial growth incubated for 24 to 48 hrs by microdilution broth method. In kind it is functional, organism-based. The following applies: time 24-48 hrs. The essentials:
(§3)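 Clinical isolates kept at –70 °C and subcultured twice on Mueller-Hinton agar, using the second subculture. Broth microdilution in Mueller-Hinton broth at pH 7.4 with two-fold serial compound dilutions and DMSO ≤1% final. Inoculum was 10 μL of a 1.5 × 10⁸ CFU/mL suspension. Incubated at 36 °C ± 1 °C and read at 24 h and 48 h. MIC taken as 95% growth inhibition.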
On the technique in general: In broth dilution the organism is exposed to a series of concentrations in liquid medium.

Data set [4] has as its system Mycobacterium avium. Nature of the data set: Antitubercular activity against Mycobacterium avium CNCTC My 330/88 assessed as inhibition of bacterial growth measured after 21 days of incubation by Sulas semisynthetic medium based assay. In kind it is functional. The following applies: CNCTC My 330/88, 504 h, time 21 day. An outline of the steps:
as §2

In data set [5] the test system is Mycobacterium tuberculosis. The data set is described as follows: Antimycobacterial activity against XDR clinical isolate Mycobacterium tuberculosis 8666/2010 assessed as inhibition of mycobacterial growth measured after 14 to 21 days of incubation by Sulas semisynthetic medium based assay. Particulars: time 14-21 day. In kind it is functional. An outline of the steps: (§4)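 Clinical MDR/XDR M. tuberculosis isolates were tested by the Sula's semisynthetic medium micromethod. Compounds in DMSO at 1000 to 0.5 μmol/L, in twofold-type steps. Incubation at 37 °C, read at 14 and 21 days. MIC99 is the lowest concentration inhibiting >99% of growth. Drug resistance or susceptibility of each isolate is to amikacin, clofazimine, gentamicin, ofloxacin, streptomycin and the others listed.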

Data set [6] relates to Staphylococcus epidermidis. Nature of the data set: Antibacterial activity against Staphylococcus epidermidis C1936 assessed as inhibition of bacterial growth incubated for 24 to 48 hrs by microdilution broth method. Format: functional, organism-based. Particulars: time 24-48 hrs. An outline of the steps: as §3
The test system of data set [7] is Mycobacterium tuberculosis. The data set is described as follows: Antimycobacterial activity against MDR clinical isolate Mycobacterium tuberculosis PRAHA 131 assessed as inhibition of mycobacterial growth measured after 14 to 21 days of incubation by Sulas semisynthetic medium based assay. In kind it is functional. Particulars: time 14-21 day. An outline of the steps: as §4

The next data set relates to Mycobacterium kansasii. The data set is described as follows: Antitubercular activity against Mycobacterium kansasii CNCTC My 235/80 assessed as inhibition of bacterial growth measured after 14 days of incubation by Sulas semisynthetic medium based assay. In kind it is functional. Particulars: CNCTC My 235/80, 336 h, time 14 day. An outline of the steps: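 Micromethod in Sula's semisynthetic medium. MIC is the lowest concentration inhibiting >99% of the mycobacterial population. Isoniazid was the standard.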

The next data set has as its system H9c2. Nature of the data set: Cytotoxicity against rat H9c2 cells assessed as cell viability at 50 uM incubated for 72 hrs by MTT spectrophotometric analysis relative to control. Format: functional. Particulars: read-out: Activity. An outline of the steps:
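HepG2 or rat H9c2 cells in DMEM with FBS, seeded at 10,000 cells/well. Treated 24 h later for 72 h, with 0.1% DMSO vehicle and 1% Triton X-100 as controls. MTT added (3 mg/mL solution) for 2 h at 37 °C, then cells lysed in isopropanol/0.1 M HCl/5% Triton X-100. Read at 570 nm minus 690 nm. Viability expressed as % of vehicle; IC50 derived where reached. At least four independent experiments.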

Data set [8] deals with Mycobacterium tuberculosis. Nature of the data set: Antitubercular activity against Mycobacterium tuberculosis CNCTC My 331/88 (H37Rv) assessed as inhibition of bacterial growth measured after 14 days of incubation by Sulas semisynthetic medium based assay. Particulars: 336 h, time 14 day. In kind it is functional. The essentials: as §1
The subject of the next data set is HepG2. Nature of the data set: Cytotoxicity against human HepG2 cells incubated for 24 hrs by MTT assay. Particulars: HepG2, 24 h. Format: functional, cell-based. The essentials:
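HepG2 cells in DMEM with 10% FBS, seeded at 15 × 10³ cells/well and attached overnight. Exposed for 24 h to serial dilutions prepared from DMSO stocks, final DMSO ≤1%. Then given fresh medium with 0.5 mg/mL MTT for 1 h at 37 °C. Formazan dissolved in DMSO and read at 570 nm. IC50 from 4-parameter nonlinear regression; three independent experiments in triplicate, mean ± SD.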
On the technique in general: Formazan colour is commonly taken as a measure of viable cells.

Data set [9] has as its system Mycobacterium tuberculosis. Nature of the data set: Antimycobacterial activity against MDR clinical isolate Mycobacterium tuberculosis 9449/2007 assessed as inhibition of mycobacterial growth measured after 14 to 21 days of incubation by Sulas semisynthetic medium based assay. Format: functional. Particulars: time 14-21 day. An outline of the steps: as §4
Data set [10] is described as follows: Intrinsic clearance in human liver microsomes at 3 uM incubated for 5 to 45 min in presence of NADPH by LC-MS analysis. The following applies: time 5-45 min, read-out: CLH. In kind it is ADME, Microsome. (In general: Liver microsomes are a subcellular fraction often used to study metabolism.)
Data set [11] concerns Staphylococcus aureus. Nature of the data set: Antibacterial activity against Staphylococcus aureus C1947 assessed as inhibition of bacterial growth incubated for 24 to 48 hrs by microdilution broth method. Particulars: time 24-48 hrs. Format: functional, organism-based. An outline of the steps:
as §3

The subject of data set [12] is Mycobacterium tuberculosis. Nature of the data set: Antimycobacterial activity against MDR clinical isolate Mycobacterium tuberculosis 8666/2010 assessed as inhibition of mycobacterial growth measured after 14 to 21 days of incubation by Sulas semisynthetic medium based assay. In kind it is functional. Particulars: time 14-21 day. An outline of the steps:
as §4

Data set [13] has as its system Staphylococcus aureus. Nature of the data set: Antibacterial activity against methicilin-resistant Staphylococcus aureus C1923 assessed as inhibition of bacterial growth incubated for 24 to 48 hrs by microdilution broth method. The following applies: time 24-48 hrs. In kind it is functional, organism-based. An outline of the steps:
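Clinical isolates, stored at −70 °C, were passaged twice on Mueller-Hinton agar. Broth microdilution in Mueller-Hinton broth, pH 7.4, with twofold serial dilutions. DMSO was at most 1% final. Inoculum 1.5 × 10⁸ CFU/mL suspension. MIC is 95% growth inhibition, read after 24 and 48 h at 36 °C.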

Data set [14] relates to Mycobacterium tuberculosis. The data set is described as follows: Antimycobacterial activity against MDR clinical isolate Mycobacterium tuberculosis 234/2005 assessed as inhibition of mycobacterial growth measured after 14 to 21 days of incubation by Sulas semisynthetic medium based assay. In kind it is functional. Particulars: time 14-21 day. The essentials:
as §4

The test system of data set [15] is Mycobacterium tuberculosis. The data set is described as follows: Antimycobacterial activity against MDR clinical isolate Mycobacterium tuberculosis PRAHA 4 assessed as inhibition of mycobacterial growth measured after 14 to 21 days of incubation by Sulas semisynthetic medium based assay. Format: functional. The following applies: time 14-21 day. The essentials:
as §4

The test system of data set [16] is Mycobacterium tuberculosis. Nature of the data set: Antimycobacterial activity against MDR clinical isolate Mycobacterium tuberculosis 7357/1998 assessed as inhibition of mycobacterial growth measured after 14 to 21 days of incubation by Sulas semisynthetic medium based assay. In kind it is functional. The following applies: time 14-21 day. An outline of the steps:
as §4

The test system of data set [17] is Mycobacterium tuberculosis. The data set is described as follows: Antimycobacterial activity against XDR clinical isolate Mycobacterium tuberculosis PRAHA 1 assessed as inhibition of mycobacterial growth measured after 14 to 21 days of incubation by Sulas semisynthetic medium based assay. Format: functional. Particulars: time 14-21 day. The essentials: as §4

In the case of `CCNc1nc(N2CCOCC2)nc2ncn(Cc3ccc4ccccc4c3)c12`, the MIC99 (as a rule, an inhibitory concentration at the 99% level, which refers to growth in some studies and to a panel of isolates in others) in data set [1] stood at 1 µM (≈ 0.388 µg/mL); with Mycobacterium avium [3], 250 µM (≈ 97.1 µg/mL); with Mycobacterium avium [4] it was 250 µM (≈ 97.1 µg/mL); in [5] it was 2 µM (≈ 0.777 µg/mL); in [7], 2 µM (≈ 0.777 µg/mL); in the data set with Mycobacterium kansasii, 8 µM (≈ 3.11 µg/mL). Also, the MIC99 worked out at 1 µM (≈ 0.388 µg/mL) in data set [8], 2 µM (≈ 0.777 µg/mL) in [9] and 2 µM (≈ 0.777 µg/mL) in [12]. The solubility – broadly, how much of the substance goes into solution per volume – at 20 min in [2] worked out at 150 µM (≈ 58.4 µg/mL). Moreover, the result (in the data set on Klebsiella pneumoniae; in data set [6]; with Staphylococcus aureus [11]; in the data set with Staphylococcus aureus [13]) was inactive. Also, the viability at 50 µM with H9c2 is 88%. Further, the IC50 (usually the midpoint of a concentration-inhibition curve) with HepG2 is 63.9 µM. Besides, the microsomal CLint at 3 µM in data set [10] was 27 µL/min/mg.
For the compound `CCOc1nc(N2CCOCC2)nc2ncn(Cc3ccc4ccccc4c3)c12`, the MIC99 was 2 µM (≈ 0.779 µg/mL) in data set [1]; more than 500 µM in the data set with Mycobacterium avium [3]; more than 500 µM with Mycobacterium avium [4]; 2 µM (≈ 0.779 µg/mL) in data set [5]; 2 µM (≈ 0.779 µg/mL) in data set [7]; 16 µM (≈ 6.23 µg/mL) with Mycobacterium kansasii. For the same compound, the MIC99 in data set [8] is 1 µM (≈ 0.389 µg/mL); in [9], 2 µM (≈ 0.779 µg/mL); in data set [12], 2 µM (≈ 0.779 µg/mL). In data set [2], this compound registered a solubility at 20 min of 81.3 µM (≈ 31.7 µg/mL). Moreover, the result (with Klebsiella pneumoniae; in [6]; with Staphylococcus aureus [11]; in the data set on Staphylococcus aureus [13]) was inactive. In the data set on H9c2, the viability at 50 µM was 94.8%. The compound also showed an IC50 with HepG2 of 43.5 µM. Further, the microsomal CLint at 3 µM in data set [10] came out at 24.4 µL/min/mg.
Take `c1ccc2cc(Cn3cnc4nc(N5CCOCC5)nc(NC5CCC5)c43)ccc2c1`: the MIC99 in data set [1] was found to be 4 µM (≈ 1.66 µg/mL); with Mycobacterium avium [3], 250 µM (≈ 104 µg/mL); in the data set on Mycobacterium avium [4] it was 500 µM (≈ 207 µg/mL); in [5], 8 µM (≈ 3.32 µg/mL); in [14], 4 µM (≈ 1.66 µg/mL); in [15], 4 µM (≈ 1.66 µg/mL). The MIC99 in [16] was found to be 4 µM (≈ 1.66 µg/mL); in data set [7], 4 µM (≈ 1.66 µg/mL); in data set [17], 4 µM (≈ 1.66 µg/mL); with Mycobacterium kansasii it was 8 µM (≈ 3.32 µg/mL); in data set [8], 2 µM (≈ 0.829 µg/mL); in data set [9], 4 µM (≈ 1.66 µg/mL). In [12], the MIC99 came out at 4 µM (≈ 1.66 µg/mL). The solubility at 20 min in data set [2] stood at 159 µM (≈ 65.9 µg/mL). In the data set with Klebsiella pneumoniae, the result was inactive. For the same compound, the outcome (in [6]; in the data set with Staphylococcus aureus [11]; in the data set on Staphylococcus aureus [13]) was Active. Moreover, in the data set on HepG2, half-maximal inhibition (IC50) was put at 33 µM. In [10], the microsomal CLint at 3 µM worked out at 36.6 µL/min/mg.
